Experimental data reported in ChEMBL document CHEMBL2406932, “Heteroaromatic and aniline derivatives of piperidines as potent ligands for vesicular acetylcholine transporter” (J Med Chem, 2013).
Blank lines part the entries; values can stand above or below the compound they belong to.

Legend:
Blood [1] = assay: Biodistribution in Sprague-Dawley rat blood at 350 uCi, iv after 5 mins; assay type: ADME, organism-based; settings: in vivo
Heart [2] = assay: Biodistribution in Sprague-Dawley rat heart at 350 uCi, iv after 5 mins; assay type: ADME, organism-based; settings: in vivo
Lung [3] = assay: Biodistribution in Sprague-Dawley rat lung at 350 uCi, iv after 5 mins; assay type: ADME, organism-based; settings: in vivo
Liver [4] = assay: Biodistribution in Sprague-Dawley rat liver at 350 uCi, iv after 5 mins; assay type: ADME, organism-based; settings: in vivo
Muscle tissue [5] = assay: Biodistribution in Sprague-Dawley rat muscle at 350 uCi, iv after 5 mins; assay type: ADME, organism-based; settings: in vivo
Rattus norvegicus [6] = assay: Biodistribution in Sprague-Dawley rat fat at 350 uCi, iv after 5 mins; assay type: ADME, organism-based, Adipose tissue; settings: in vivo
Pancreas [7] = assay: Biodistribution in Sprague-Dawley rat pancreas at 350 uCi, iv after 5 mins; assay type: ADME, organism-based; settings: in vivo
Spleen [8] = assay: Biodistribution in Sprague-Dawley rat spleen at 350 uCi, iv after 5 mins; assay type: ADME, organism-based; settings: in vivo
Kidney [9] = assay: Biodistribution in Sprague-Dawley rat kidney at 350 uCi, iv after 5 mins; assay type: ADME, organism-based; settings: in vivo
Brain [10] = assay: Biodistribution in Sprague-Dawley rat brain at 350 uCi, iv after 5 mins; assay type: ADME, organism-based; settings: in vivo
Blood [11] = assay: Biodistribution in Sprague-Dawley rat blood at 350 uCi, iv after 30 mins; assay type: ADME, organism-based; settings: in vivo, 0.5 h
Heart [12] = assay: Biodistribution in Sprague-Dawley rat heart at 350 uCi, iv after 30 mins; assay type: ADME, organism-based; settings: in vivo, 0.5 h
Lung [13] = assay: Biodistribution in Sprague-Dawley rat lung at 350 uCi, iv after 30 mins; assay type: ADME, organism-based; settings: in vivo, 0.5 h
Muscle tissue [14] = assay: Biodistribution in Sprague-Dawley rat muscle at 350 uCi, iv after 30 mins; assay type: ADME, organism-based; settings: in vivo, 0.5 h
Rattus norvegicus [15] = assay: Biodistribution in Sprague-Dawley rat fat at 350 uCi, iv after 30 mins; assay type: ADME, organism-based, Adipose tissue; settings: in vivo, 0.5 h
Pancreas [16] = assay: Biodistribution in Sprague-Dawley rat pancreas at 350 uCi, iv after 30 mins; assay type: ADME, organism-based; settings: in vivo, 0.5 h
Spleen [17] = assay: Biodistribution in Sprague-Dawley rat spleen at 350 uCi, iv after 30 mins; assay type: ADME, organism-based; settings: in vivo, 0.5 h
Kidney [18] = assay: Biodistribution in Sprague-Dawley rat kidney at 350 uCi, iv after 30 mins; assay type: ADME, organism-based; settings: in vivo, 0.5 h
Brain [19] = assay: (§1) Biodistribution in Sprague-Dawley rat brain at 350 uCi, iv after 30 mins; assay type: ADME, organism-based; settings: in vivo, 0.5 h
Liver [20] = assay: Biodistribution in Sprague-Dawley rat liver at 350 uCi, iv after 30 mins; assay type: ADME, organism-based; settings: in vivo, 0.5 h
Blood [21] = assay: Biodistribution in Sprague-Dawley rat blood at 350 uCi, iv after 30 mins in presence of cyclosporin A; assay type: ADME, organism-based; settings: in vivo, 0.5 h
Heart [22] = assay: Biodistribution in Sprague-Dawley rat heart at 350 uCi, iv after 30 mins in presence of cyclosporin A; assay type: ADME, organism-based; settings: in vivo, 0.5 h
Lung [23] = assay: Biodistribution in Sprague-Dawley rat lung at 350 uCi, iv after 30 mins in presence of cyclosporin A; assay type: ADME, organism-based; settings: in vivo, 0.5 h
Liver [24] = assay: Biodistribution in Sprague-Dawley rat liver at 350 uCi, iv after 30 mins in presence of cyclosporin A; assay type: ADME, organism-based; settings: in vivo, 0.5 h
Muscle tissue [25] = assay: Biodistribution in Sprague-Dawley rat muscle at 350 uCi, iv after 30 mins in presence of cyclosporin A; assay type: ADME, organism-based; settings: in vivo, 0.5 h
Rattus norvegicus [26] = assay: Biodistribution in Sprague-Dawley rat fat at 350 uCi, iv after 30 mins in the presence of cyclosporin A; assay type: ADME, organism-based, Adipose tissue; settings: in vivo, 0.5 h
Pancreas [27] = assay: Biodistribution in Sprague-Dawley rat pancreas at 350 uCi, iv after 30 mins in the presence of cyclosporin A; assay type: ADME, organism-based; settings: in vivo, 0.5 h
Spleen [28] = assay: Biodistribution in Sprague-Dawley rat spleen at 350 uCi, iv after 30 mins in the presence of cyclosporin A; assay type: ADME, organism-based; settings: in vivo, 0.5 h
Kidney [29] = assay: Biodistribution in Sprague-Dawley rat kidney at 350 uCi, iv after 30 mins in the presence of cyclosporin A; assay type: ADME, organism-based; settings: in vivo, 0.5 h
Brain [30] = assay: Biodistribution in Sprague-Dawley rat brain at 350 uCi, iv after 30 mins in the presence of cyclosporin A; assay type: ADME, organism-based; settings: in vivo, 0.5 h
Cerebellum [31] = assay: Biodistribution in Sprague-Dawley rat cerebellum at 350 uCi, iv after 30 mins; assay type: ADME, organism-based; settings: in vivo, 0.5 h
Striatum [32] = assay: Biodistribution in Sprague-Dawley rat striatum at 350 uCi, iv after 30 mins; assay type: ADME, organism-based; settings: in vivo, 0.5 h
Rattus norvegicus [33] = assay: Biodistribution in Sprague-Dawley rat brain stem at 350 uCi, iv after 30 mins; assay type: ADME, organism-based; settings: in vivo, 0.5 h
Cortex [34] = assay: Biodistribution in Sprague-Dawley rat cortex at 350 uCi, iv after 30 mins; assay type: ADME, organism-based; settings: in vivo, 0.5 h
Thalamus [35] = assay: Biodistribution in Sprague-Dawley rat thalamus at 350 uCi, iv after 30 mins; assay type: ADME, organism-based; settings: in vivo, 0.5 h
Hippocampus [36] = assay: Biodistribution in Sprague-Dawley rat hippocampus at 350 uCi, iv after 30 mins; assay type: ADME, organism-based; settings: in vivo, 0.5 h
Brain [37] = assay: as §1; assay type: ADME, organism-based; settings: in vivo, 0.5 h; remark: listed apart in the source
Cerebellum [38] = assay: Biodistribution in Sprague-Dawley rat cerebellum at 350 uCi, iv after 30 mins in presence of cyclosporin A; assay type: ADME, organism-based; settings: in vivo, 0.5 h
Striatum [39] = assay: Biodistribution in Sprague-Dawley rat striatum at 350 uCi, iv after 30 mins in presence of cyclosporin A; assay type: ADME, organism-based; settings: in vivo, 0.5 h
Rattus norvegicus [40] = assay: Biodistribution in Sprague-Dawley rat brain stem at 350 uCi, iv after 30 mins in presence of cyclosporin A; assay type: ADME, organism-based; settings: in vivo, 0.5 h
Cortex [41] = assay: Biodistribution in Sprague-Dawley rat cortex at 350 uCi, iv after 30 mins in presence of cyclosporin A; assay type: ADME, organism-based; settings: in vivo, 0.5 h
Thalamus [42] = assay: Biodistribution in Sprague-Dawley rat thalamus at 350 uCi, iv after 30 mins in presence of cyclosporin A; assay type: ADME, organism-based; settings: in vivo, 0.5 h
Hippocampus [43] = assay: Biodistribution in Sprague-Dawley rat hippocampus at 350 uCi, iv after 30 mins in presence of cyclosporin A; assay type: ADME, organism-based; settings: in vivo, 0.5 h
Brain [44] = assay: Biodistribution in Sprague-Dawley rat brain at 350 uCi, iv after 30 mins in presence of cyclosporin A; assay type: ADME, organism-based; settings: in vivo, 0.5 h
[45] = Biodistribution in cynomolgus monkey striatum at 5 to 7 mCi, iv up to 100 mins by microPET analysis; assay type: ADME, organism-based, Macaca fascicularis; settings: in vivo
Procedure, shortened: (§2)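 Male cynomolgus monkeys (4–6 kg) were fasted 12 h, induced with ketamine (10 mg/kg) and glycopyrrolate (0.13 mg/kg) i.m., intubated and kept on 0.75–2.0% isoflurane. After attenuation-correction transmission scans, 5–7 mCi of tracer was given via venous catheter and a 100 min dynamic microPET scan was acquired. MRI-coregistered regions of interest yielded time-activity curves; n = 3.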

[46] = Biodistribution in cynomolgus monkey striatum at 5 to 7 mCi, iv after 10 mins by microPET analysis; assay type: ADME, organism-based, Macaca fascicularis; settings: in vivo; procedure, shortened: as §2
Brain [47] = assay: Ratio of drug uptake in Sprague-Dawley rat brain in absence of cyclosporin A to drug uptake in Sprague-Dawley rat brain in presence of cyclosporin A; assay type: ADME, tissue-based; settings: in vivo
Procedure, shortened: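 Cyclosporine A (Sandimmune diluted 1:1 with saline) was given i.v. at 25 mg/kg 30 min before the radioligand. Rats were euthanized 30 min after tracer injection. Groups were compared with controls by Student t test (n=4).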

[48] = molecular target: Sigma non-opioid intracellular receptor 1 (Cavia porcellus, UniProt Q60492); assay: Displacement of (+)- [3H]pentazocine from sigma 1 receptor expressed in guinea pig brain membrane homogenates by scintillation counting analysis; assay type: cell membranes
Chain of Sigma non-opioid intracellular receptor 1 (Q60492 whole entry): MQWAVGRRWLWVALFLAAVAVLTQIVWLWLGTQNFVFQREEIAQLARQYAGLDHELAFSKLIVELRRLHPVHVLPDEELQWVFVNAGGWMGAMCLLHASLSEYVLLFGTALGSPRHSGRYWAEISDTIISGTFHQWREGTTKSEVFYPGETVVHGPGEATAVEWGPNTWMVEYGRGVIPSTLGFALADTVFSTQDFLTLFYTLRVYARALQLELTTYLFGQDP

[49] = molecular target: T1, Vesicular acetylcholine transporter (Homo sapiens, UniProt Q16572); assay: Displacement of (-)-[3H]vesamicol from human VAChT expressed in rat PC12 cell membrane after 20 hrs; assay type: cell membranes, PC-12
T1 sequence (Q16572 whole entry): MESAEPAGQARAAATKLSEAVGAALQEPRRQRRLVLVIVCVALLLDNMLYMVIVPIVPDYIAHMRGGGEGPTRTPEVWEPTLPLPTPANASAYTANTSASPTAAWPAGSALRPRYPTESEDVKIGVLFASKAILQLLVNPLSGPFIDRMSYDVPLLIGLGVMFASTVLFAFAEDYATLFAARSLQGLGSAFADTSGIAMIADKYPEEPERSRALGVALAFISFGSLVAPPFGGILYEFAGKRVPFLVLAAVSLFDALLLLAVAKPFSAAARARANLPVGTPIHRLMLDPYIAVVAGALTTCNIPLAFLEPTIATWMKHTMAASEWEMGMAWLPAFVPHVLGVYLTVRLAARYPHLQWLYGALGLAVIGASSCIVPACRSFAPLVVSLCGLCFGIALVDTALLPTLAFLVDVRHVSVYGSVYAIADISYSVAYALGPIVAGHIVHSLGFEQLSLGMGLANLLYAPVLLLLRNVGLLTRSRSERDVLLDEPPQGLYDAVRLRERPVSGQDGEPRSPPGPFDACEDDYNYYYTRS

[50] = Displacement of [3H]DTG from sigma 2 receptor in rat liver membrane homogenates after 120 mins by scintillation counting analysis; assay type: cell membranes
Procedure, shortened: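 Rat liver membrane homogenate (~300 µg protein) with ~5 nM [3H]DTG plus 1 µM (+)-pentazocine to block sigma-1 sites, 120 min at room temperature, pH 7.4 Tris buffer. Nonspecific binding taken with 10 µM haloperidol. Filtration and scintillation counting.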

Macaca fascicularis = assay: Ratio of drug level in cynomolgus monkey […] at 5 to 7 mCi, iv after 70 mins; settings: in vivo
PC-12 [51] = assay: Selectivity ratio, ratio of Ki for sigma 1 receptor in guinea pig brain homogenates to Ki for human VAChT expressed in rat PC12 cells; assay type: cell-based
PC-12 [52] = assay: Selectivity ratio, ratio of Ki for sigma 2 receptor in rat liver homogenates to Ki for human VAChT expressed in rat PC12 cells; assay type: cell-based

Compound: [11CH3]Nc1ccc(C(=O)C2CCN([C@H]3Cc4ccccc4C[C@@H]3O)CC2)cc1
Drug uptake (Blood [1]): 0.34 % ID/g | Drug uptake (Heart [2]): 0.49 % ID/g | Drug uptake (Lung [3]): 1.77 % ID/g | Drug uptake (Liver [4]): 3.45 % ID/g | Drug uptake (Muscle tissue [5]): 0.22 % ID/g | Drug uptake (Rattus norvegicus [6]): 0.18 % ID/g | Drug uptake (Pancreas [7]): 0.89 % ID/g | Drug uptake (Spleen [8]): 1.19 % ID/g | Drug uptake (Kidney [9]): 1.47 % ID/g | Drug uptake (Brain [10]): 0.57 % ID/g | Drug uptake (Blood [11]): Active | Drug uptake (Heart [12]): Active | Drug uptake (Lung [13]): Active | Drug uptake (Muscle tissue [14]): Active | Drug uptake (Rattus norvegicus [15]): Active | Drug uptake (Pancreas [16]): Active | Drug uptake (Spleen [17]): Active | Drug uptake (Kidney [18]): Active | Drug uptake (Brain [19]): Active | Drug uptake (Liver [20]): 2.44 % ID/g | Drug uptake (Blood [21]): Active | Drug uptake (Heart [22]): Active | Drug uptake (Lung [23]): Active | Drug uptake (Liver [24]): Active | Drug uptake (Muscle tissue [25]): Active | Drug uptake (Rattus norvegicus [26]): Active | Drug uptake (Pancreas [27]): Active | Drug uptake (Spleen [28]): Active | Drug uptake (Kidney [29]): 1.21 % ID/g | Drug uptake (Brain [30]): Active | Drug uptake (Cerebellum [31]): 0.157 % ID/g | Drug uptake (Striatum [32]): 0.593 % ID/g | Drug uptake (Rattus norvegicus [33]): 0.245 % ID/g | Drug uptake (Cortex [34]): 0.262 % ID/g | Drug uptake (Thalamus [35]): 0.293 % ID/g | Drug uptake (Hippocampus [36]): 0.265 % ID/g | Drug uptake (Brain [37]): 0.272 % ID/g | Drug uptake (Cerebellum [38]): 0.404 % ID/g | Drug uptake (Striatum [39]): 1.02 % ID/g | Drug uptake (Rattus norvegicus [40]): 0.577 % ID/g | Drug uptake (Cortex [41]): 0.637 % ID/g | Drug uptake (Thalamus [42]): 0.6 % ID/g | Drug uptake (Hippocampus [43]): 0.562 % ID/g | Drug uptake (Brain [44]): 0.596 % ID/g | Drug uptake [45]: Active | Drug uptake [46]: Active | Ratio (Brain [47]): 2.2 | Ki [48]: 992 nM | Ki [49]: 0.78 nM | Ki [50]: 11400 nM | Ratio (Macaca fascicularis): > 2.5

Compound: O=C(c1cccs1)C1CCN([C@@H]2Cc3ccccc3C[C@H]2O)CC1 (racemic)
Ki [49]: 5 nM

Compound: Nc1cccc2c1C[C@@H](N1CCC(C(=O)c3cccnc3)CC1)[C@H](O)C2 (racemic)
Ratio Ki (PC-12 [51]): 170 | Ratio Ki (PC-12 [52]): 43 | Ki [48]: 20300 nM | Ki [49]: 118 nM | Ki [50]: 5080 nM

Ki [49]: 48 nM | Ki [50]: 27500 nM
Compound: Cc1ccc(C(=O)C2CCN([C@@H]3Cc4c(N)cccc4C[C@H]3O)CC2)cn1 (racemic)
